Assay results as given in ChEMBL document CHEMBL1157544, “New benzophenone-derived bisphosphonium salts as leishmanicidal leads targeting mitochondria through inhibition of respiratory complex II” (2010).
The source made the active and inactive calls. The rule behind the calls is not given here.

Tests used:
Leishmania pifanoi = experiment: Antileishmanial activity against Leishmania pifanoi MHOM/VE/60/Ltrod after 96 hrs by MTT assay; type: functional
How it was run: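 Axenic amastigotes harvested at late exponential phase, washed twice in HBSS plus 10 mM D-glucose (pH 7.2) and set at 2 × 10^7 cells/mL. Drug exposure 4 h at 32 °C, then washed. Regrowth 96 h at 32 °C in growth medium without phenol red, followed by MTT (1 mg/mL) reduction for 2 h at 32 °C. LC50 taken from sigmoidal curves; triplicates ± SD.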

Leishmania donovani [1] = experiment: Antileishmanial activity against Leishmania donovani MHOM/SC/00/1S-2D promastigotes after 48 hrs by MTT assay; type: functional
How it was run: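 Late-exponential promastigotes washed twice in HBSS plus 10 mM D-glucose (pH 7.2) and resuspended at 2 × 10^7 cells/mL. Drug exposure 4 h at 25 °C, then cells washed to remove unbound drug. Regrowth 48 h at 25 °C in growth medium without phenol red, followed by MTT (1 mg/mL) reduction for 2 h at 25 °C. LC50 taken from sigmoidal inhibition curves; mean of triplicates ± SD.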

Leishmania donovani [2] = experiment: Antileishmanial activity against Leishmania donovani MHOM/SC/00/1S-2D promastigotes assessed as rhodamine 123 accumulation at LC50 by mitochondrial membrane potential assay; type: functional
How it was run: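 Promastigotes held overnight in growth medium with each compound at its LC50, then loaded with 0.3 μg/mL rhodamine 123. Dye uptake measured by flow cytometry (ex 488/em 525 nm) and expressed as percent of untreated cells. 1 mM KCN used as the fully depolarized control.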

Leishmania donovani [3] = experiment: Antileishmanial activity against digitonized Leishmania donovani MHOM/SC/00/1S-2D promastigotes assessed as inhibition of oxygen consumption at 16 uM in presence of FCCP mitochondrial uncoupler; type: functional, organism-based
How it was run: (§1)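 Clark electrode at 25 °C. Promastigotes at 10^8 cells/mL in respiration buffer with 5 mM succinate and 1 mg/mL fatty-acid-free BSA. Cells permeabilized with 60 μM digitonin, then 100 μM ADP added for state 3. After a steady rate, compound added, then 10 μM FCCP, 0.1 mM TMPD + 1.7 mM ascorbate, 6.7 mM α-glycerophosphate, 2 mM malonate or 1 μM antimycin A. Rates taken from trace slopes.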

Leishmania donovani [4] = experiment: Antileishmanial activity against Leishmania donovani MHOM/SC/00/1S-2D promastigotes assessed as plasma membrane integrity at 25 uM; type: functional, organism-based
How it was run: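 SYTOX green uptake. Promastigotes (2 × 10^7/mL) in HBSS-Glc were preincubated with 1 μM dye before compound was added. Fluorescence read at ex 485/em 520 nm. Full permeation was defined by 0.1% Triton X-100.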

Leishmania donovani [5] = experiment: Induction of apoptosis in Leishmania donovani MHOM/SC/00/1S-2D promastigotes assessed as apoptotic cells at 15 uM propidium iodide fluorescence cytofluorometry; type: functional
How it was run: (§2)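 Promastigotes incubated overnight with the compound, then stained with 50 μg/mL propidium iodide. The sub-G1 peak was measured by flow cytometry. 15 μM miltefosine under identical conditions served as the positive control.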

Leishmania donovani [6] = experiment: Antileishmanial activity against digitonized Leishmania donovani MHOM/SC/00/1S-2D promastigotes assessed as inhibition of oxygen consumption at 16 uM; type: functional, organism-based; how it was run: as §1
Leishmania donovani [7] = experiment: Induction of apoptosis in Leishmania donovani MHOM/SC/00/1S-2D promastigotes assessed as apoptotic cells at 2.5 uM propidium iodide fluorescence cytofluorometry; type: functional; how it was run: as §2
Leishmania donovani [8] = experiment: Induction of morphological changes in Leishmania donovani MHOM/SC/00/1S-2D promastigotes assessed as mitochondrial kinetoplast at 5 uM after 4 hrs; type: functional, organism-based
How it was run: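 Promastigotes treated 4 h under the standard conditions, washed in PBS and fixed in 5% glutaraldehyde. Post-fixed in 2.5% OsO4 for 1 h, dehydrated through graded ethanol and propylene oxide, embedded in Epon 812 and imaged by transmission electron microscopy.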

Leishmania donovani [9] = experiment: Antileishmanial activity against digitonized Leishmania donovani MHOM/SC/00/1S-2D promastigotes assessed as restoration of oxygen consumption at 16 uM in presence of TMPD-ascorbate; type: functional; how it was run: as §1
Leishmania donovani [10] = experiment: Antileishmanial activity against digitonized Leishmania donovani MHOM/SC/00/1S-2D promastigotes assessed as restoration of oxygen consumption at 16 uM in presence of alpha-glycerophosphate; type: functional, organism-based; how it was run: as §1
Leishmania donovani [11] = experiment: Decrease in intracellular ATP level in Leishmania donovani MHOM/SC/00/1S-2D promastigotes assessed as luminescence at 0.6 to 8 uM; type: functional, organism-based
How it was run: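 3-Luc promastigotes expressing cytoplasmic firefly luciferase, 2 × 10^7/mL in HBSS-Glc, loaded with 25 μM DMNPE-luciferin (final). Compound added at the luminescence plateau, counted as time zero and 100%. Luminescence recorded 80 min, averaged every 4 s, and normalized to untreated parasites.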

Leishmania donovani [12] = experiment: Induction of apoptosis in Leishmania donovani MHOM/SC/00/1S-2D promastigotes assessed as apoptotic cells at 1 uM propidium iodide fluorescence cytofluorometry; type: functional; how it was run: as §2
Leishmania donovani [13] = experiment: Antileishmanial activity against Leishmania donovani MHOM/SC/00/1S-2D promastigotes assessed as inhibition of proliferation at 5 um after 4 hrs; type: functional
How it was run: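 Promastigotes washed into HBSS-Glc pH 7.2 at 2 × 10^7 cells/mL and exposed to drug for 4 h at 25 °C. Cells then washed and left to grow 48 h at 25 °C in growth medium without phenol red. Growth read by MTT reduction (1 mg/mL, 2 h). Triplicate samples.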

CC[P+](CC)(CC)Cc1ccc(C(=O)c2ccc(C[P+](CC)(CC)CC)cc2)cc1
LC50 (Leishmania pifanoi): > 50000 nM | LC50 (Leishmania donovani [1]): > 50 µM

Cc1ccccc1[P+](Cc1ccc(C(=O)c2ccc(C[P+](c3ccccc3)(c3ccccc3)c3ccccc3C)cc2)cc1)(c1ccccc1)c1ccccc1.[Br-].[Br-]
LC50 (Leishmania pifanoi): 1510 nM | LC50 (Leishmania donovani [1]): 1.9 µM | Activity (Leishmania donovani [2]): 55.75%

O=C(c1ccc(C[P+](c2ccccc2)(c2ccccc2)c2ccccn2)cc1)c1ccc(C[P+](c2ccccc2)(c2ccccc2)c2ccccn2)cc1.[Br-].[Br-]
LC50 (Leishmania pifanoi): 2580 nM | LC50 (Leishmania donovani [1]): 3.03 µM | Activity (Leishmania donovani [2]): 100%

CC(C)[P+](Cc1ccc(C(=O)c2ccc(C[P+](C(C)C)(C(C)C)C(C)C)cc2)cc1)(C(C)C)C(C)C
LC50 (Leishmania pifanoi): > 50000 nM | LC50 (Leishmania donovani [1]): > 50 µM

CC[P+](CC)(Cc1ccc(C(=O)c2ccc(C[P+](CC)(CC)c3ccccc3)cc2)cc1)c1ccccc1
LC50 (Leishmania pifanoi): > 50000 nM | LC50 (Leishmania donovani [1]): > 50 µM

CC(C)C[P+](Cc1ccc(C(=O)c2ccc(C[P+](CC(C)C)(CC(C)C)CC(C)C)cc2)cc1)(CC(C)C)CC(C)C
LC50 (Leishmania pifanoi): > 50000 nM | LC50 (Leishmania donovani [1]): > 50 µM

O=C(c1ccc(C[P+](c2ccco2)(c2ccco2)c2ccco2)cc1)c1ccc(C[P+](c2ccco2)(c2ccco2)c2ccco2)cc1
LC50 (Leishmania pifanoi): > 50000 nM | LC50 (Leishmania donovani [1]): 18.1 µM

C[P+](C)(Cc1ccc(C(=O)c2ccc(C[P+](C)(C)c3ccccc3)cc2)cc1)c1ccccc1
LC50 (Leishmania pifanoi): > 50000 nM | LC50 (Leishmania donovani [1]): > 50 µM

C[P+](Cc1ccc(C(=O)c2ccc(C[P+](C)(c3ccccc3)c3ccccc3)cc2)cc1)(c1ccccc1)c1ccccc1.[Br-].[Br-]
LC50 (Leishmania pifanoi): 1640 nM | LC50 (Leishmania donovani [1]): 19.3 µM | Activity (Leishmania donovani [2]): 100%

CCCC[P+](CCCC)(CCCC)Cc1ccc(C(=O)c2ccc(C[P+](CCCC)(CCCC)CCCC)cc2)cc1
LC50 (Leishmania pifanoi): > 50000 nM | LC50 (Leishmania donovani [1]): > 50 µM

O=C(c1ccc(C[P+](c2ccccc2)(C2CCCCC2)C2CCCCC2)cc1)c1ccc(C[P+](c2ccccc2)(C2CCCCC2)C2CCCCC2)cc1.[Br-].[Br-]
LC50 (Leishmania pifanoi): 1450 nM | LC50 (Leishmania donovani [1]): 2.1 µM | Activity (Leishmania donovani [2]): 83.12%

CCC[P+](CCC)(CCC)Cc1ccc(C(=O)c2ccc(C[P+](CCC)(CCC)CCC)cc2)cc1
LC50 (Leishmania pifanoi): > 50000 nM | LC50 (Leishmania donovani [1]): > 50 µM

CCCCC[P+](CCCCC)(CCCCC)Cc1ccc(C(=O)c2ccc(C[P+](CCCCC)(CCCCC)CCCCC)cc2)cc1.[Br-].[Br-]
Activity (Leishmania donovani [3]): Active | Activity (Leishmania donovani [4]): inactive | LC50 (Leishmania pifanoi): 970 nM | LC50 (Leishmania donovani [1]): 1.09 µM | Activity (Leishmania donovani [5]): 24.9% | Activity (Leishmania donovani [6]): Active | Activity (Leishmania donovani [7]): 34.5% | Activity (Leishmania donovani [8]): Active | Activity (Leishmania donovani [9]): 50% | Activity (Leishmania donovani [2]): 48% | Activity (Leishmania donovani [10]): Active | Activity (Leishmania donovani [11]): Active | Activity (Leishmania donovani [12]): 22.1% | inhibition (INH) (Leishmania donovani [13]): 80%

CC[P+](Cc1ccc(C(=O)c2ccc(C[P+](CC)(c3ccccc3)c3ccccc3)cc2)cc1)(c1ccccc1)c1ccccc1.[Br-].[Br-]
LC50 (Leishmania pifanoi): 14000 nM | LC50 (Leishmania donovani [1]): 6.9 µM | Activity (Leishmania donovani [2]): 100%

Cc1ccc([P+](Cc2ccc(C(=O)c3ccc(C[P+](c4ccccc4)(c4ccccc4)c4ccc(C)cc4)cc3)cc2)(c2ccccc2)c2ccccc2)cc1.[Br-].[Br-]
LC50 (Leishmania pifanoi): 1380 nM | LC50 (Leishmania donovani [1]): 1.2 µM | Activity (Leishmania donovani [2]): 53.25%

C[P+](C)(C)Cc1ccc(C(=O)c2ccc(C[P+](C)(C)C)cc2)cc1
LC50 (Leishmania pifanoi): > 50000 nM | LC50 (Leishmania donovani [1]): > 50 µM

O=C(c1ccc(C[P+](c2ccccc2)(c2ccccc2)c2ccccc2)cc1)c1ccc(C[P+](c2ccccc2)(c2ccccc2)c2ccccc2)cc1.[Br-].[Br-]
LC50 (Leishmania pifanoi): 1530 nM | LC50 (Leishmania donovani [1]): 2.73 µM | Activity (Leishmania donovani [2]): 67.25%

O=C(c1ccc(C[P+](C2CCCCC2)(C2CCCCC2)C2CCCCC2)cc1)c1ccc(C[P+](C2CCCCC2)(C2CCCCC2)C2CCCCC2)cc1.[Br-].[Br-]
LC50 (Leishmania pifanoi): 1670 nM | LC50 (Leishmania donovani [1]): 3.3 µM | Activity (Leishmania donovani [2]): 42%

CCCCCCCC[P+](CCCCCCCC)(CCCCCCCC)Cc1ccc(C(=O)c2ccc(C[P+](CCCCCCCC)(CCCCCCCC)CCCCCCCC)cc2)cc1.[Br-].[Br-]
LC50 (Leishmania pifanoi): 1370 nM | LC50 (Leishmania donovani [1]): 5.66 µM | Activity (Leishmania donovani [2]): 10.8%

CCCCCCCCCCCCCCCCOP(=O)([O-])OCC[N+](C)(C)C [MILTEFOSINE]
LC50 (Leishmania pifanoi): 26300 nM | LC50 (Leishmania donovani [1]): 12.5 µM | Activity (Leishmania donovani [2]): 75%
